Tests used:
[1] = test system: intracellular reactive oxygen species (ROS) in HPAepiC cells; test: Intracellular ROS measurement with DCFH-DA after H2O2; type: cell-based; settings: 50 μM H2O2 in HPAepiC cells; 10 μM ebselen/EBs, NAC 10 mM
How it was run: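 HPAepiC cells were cultured 24 h in 35-mm dishes, exposed to 50 μM H₂O₂ for 1 h and washed three times. They were then given 10 μM test compound for 24 h, with 10 mM NAC as positive control. Cells were loaded with 10 μM DCFH-DA for 30 min at 37 °C in the dark, washed with PBS and imaged confocally (Ex 488 nm, Em 520–570 nm). Relative fluorescence intensity was scored.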

[2] = test system: HPAepiC cells; test: ROS-induced cell death; type: cell-based; settings: 50 μM H2O2 in HPAepiC cells; 10 μM ebselen/EBs, NAC 10 mM, 24 h
How it was run: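 HPAepiC cells were exposed to 50 μM H₂O₂ for 1 h, then washed three times with fresh medium. Medium with 10 μM test compound or 10 mM NAC was added for 24 h before cell death was assessed.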

[3] = molecular target: T1, SARS-CoV-2 Mpro (Severe acute respiratory syndrome coronavirus 2, UniProt P0DTD1); test: biochemical; settings: read-out: %Inhibition @0.3 μM
[4] = molecular target: T1, SARS-CoV-2 Mpro; test: HPLC assay for inhibition of Mpro; type: biochemical; settings: 0.3 μM compound, Mpro 0.2 μM; about 70% hydrolysis with Mpro alone
[5] = test system: SARS-CoV-2 virus; type: cell-based; settings: read-out: IC50 of inhibition of SARS-CoV-2 viral replication
[6] = molecular target: T1, SARS-CoV-2 Mpro; type: binding

Structure (SMILES) | intracellular ROS level (DCFH-DA fluorescence) [1] | ROS induced cell death [2] | inhibition at 0.3 µM [3] | substrate hydrolysis [4] | IC50 [5] | covalent binding to Mpro (peptide modified) [6]
CC(=O)N[C@@H](CS)C(=O)O [NAC, N-Acetyl-L-cysteine] | scavenged the intracellular ROS | reversed the cytotoxicity induced by ROS | – | – | – | –
O=c1c2ccccc2[se]n1-c1ccccc1 [Ebselen] | dramatically decreased | dramatically decreased | 61.2 ± 0.76% | 30% | 24.6 µM | identified to bind to ebselen
